Experimental data from ChEMBL document CHEMBL1123060, “Substrate specificity of pyroglutamylaminopeptidase” (J Med Chem, 1985).

Columns and labels:
[1] = Inhibition of pyroglutamylaminopeptidase at a dose of 6.51 mM relative to 2-Oxo-hexahydro-pyrimidine-4-carboxylic acid; details: 6510 µM
How it was run: (§1)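 Enzyme purchased commercially, 5.5 units per digestion in pH 8.0 phosphate deblocking buffer (5% glycerol, 5 mM DTT, 10 mM EDTA, N2/Ar-purged). Preincubated 3 min at 37 °C, then substrate plus Leu internal standard added with the inhibitor at the stated level and digested 180 min at 37 °C. Gly-Ile released was quantitated by amino acid analysis. Values are cleavage relative to the uninhibited digest (set to 1.0), from a single experiment.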

[2] = Inhibition of pyroglutamylaminopeptidase at a dose of 13.02 mM relative to 2-Oxo-hexahydro-pyrimidine-4-carboxylic acid; details: 13020 µM; how it was run: as §1
[3] = Inhibition of pyroglutamylaminopeptidase at a dose of 13.02 mM relative to Pyrrolidin-2-one-CO-Gly-Ile; details: 13020 µM; how it was run: as §1
[4] = Inhibition of pyroglutamylaminopeptidase at a dose of 6.51 mM relative to Pyrrolidin-2-one-CO-Gly-Ile; details: 6510 µM; how it was run: as §1
[5] = Inhibition of pyroglutamylaminopeptidase at a dose of 8.32 mM relative to Pyrrolidin-2-one-CO-Gly-Ile; details: 8320 µM; how it was run: as §1
[6] = Inhibition of pyroglutamylaminopeptidase at a dose of 16.64 mM relative to Pyrrolidin-2-one-CO-Gly-Ile; details: 16640 µM; how it was run: as §1
[7] = Inhibition of pyroglutamylaminopeptidase at a dose of 16.64 mM relative to 2-Oxo-hexahydro-pyrimidine-4-carboxylic acid; details: 16640 µM; how it was run: as §1
[8] = Inhibition of pyroglutamylaminopeptidase at a dose of 8.32 mM relative to 2-Oxo-hexahydro-pyrimidine-4-carboxylic acid; details: 8320 µM; how it was run: as §1

Hydrolysis rate [1] | Hydrolysis rate [2] | Hydrolysis rate [3] | Hydrolysis rate [4] | Hydrolysis rate [5] | Hydrolysis rate [6] | Hydrolysis rate [7] | Hydrolysis rate [8] | Structure (SMILES)
0.206 | 0.093 | 0.333 | 0.586 |  |  |  |  | O=C1CC[C@@H](C(=O)O)N1 [PIDOLIC ACID]
 |  |  |  | 0.889 | 0.884 | 0.752 | 0.86 | O=C1NCCC(C(=O)O)N1 (configuration not stated)
0.533 | 0.308 | 0.707 | 0.854 |  |  |  |  | O=C1NCC(C(=O)O)N1 (configuration not stated)
